In ChEMBL document CHEMBL4390674, “Defining Structure-Functional Selectivity Relationships (SFSR) for a Class of Non-Catechol Dopamine D1 Receptor Agonists” (J Med Chem, 2019):
The source made the active and inactive calls. The calls are words filed in the database; no cut-off is given here.

Legend:
D(1A) dopamine receptor [1] = target: T1, D(1A) dopamine receptor (Homo sapiens, UniProt P21728); assay: (§1) Agonist activity at recombinant C-terminal RLuc8-fused human D1 receptor expressed in HEK29T cells co-expressing N-terminal Venus-tagged beta-arrestin2 assessed as increase in beta-arrestin2 recruitment at 10^-4M measured after 15 mins in presence of coelenterazine H by BRET assay; type: cell-based
D(1A) dopamine receptor [2] = target: T1, D(1A) dopamine receptor; assay: as §1, with “assay relative to dopamine” for “assay”; type: cell-based
D(1A) dopamine receptor [3] = target: T1, D(1A) dopamine receptor; assay: Agonist activity at recombinant human D1 receptor expressed in HEK29T cells assessed as induction of stimulatory G-protein-mediated cAMP accumulation at 10'4M measured after 15 mins by Glosensor-based FLIPR assay; type: functional, cell-based
Method in brief: (§2)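 GloSensor-22F cAMP biosensor in HEK293T cells co-expressing human D1, seeded in DMEM + 1% dialyzed FBS; next day GloSensor reagent equilibrated ≥15 min at room temperature in HBSS/20 mM HEPES pH 7.4, then drug added in HBSS/HEPES/0.1% BSA/0.01% ascorbic acid. Luminescence read after 15 min; normalized to dopamine maximum (100%); sigmoidal fit; maximum tested 10⁻⁴ M; ≥3 experiments in triplicate.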

D(1A) dopamine receptor [4] = target: T1, D(1A) dopamine receptor; assay: Agonist activity at recombinant human D1 receptor expressed in HEK29T cells assessed as induction of stimulatory G-protein-mediated cAMP accumulation at 10'4M measured after 15 mins by Glosensor-based FLIPR assay relative to dopamine; type: functional, cell-based; method in brief: as §2
D(1A) dopamine receptor [5] = target: T1, D(1A) dopamine receptor; assay: Agonist activity at recombinant human D1 receptor expressed in HEK29T cells assessed as induction of stimulatory G-protein-mediated cAMP accumulation measured after 15 mins by Glosensor-based FLIPR assay; type: functional, cell-based; method in brief: as §2
D(1A) dopamine receptor [6] = target: T1, D(1A) dopamine receptor; assay: Agonist activity at recombinant human D1 receptor expressed in HEK29T cells assessed as induction of stimulatory G-protein-mediated cAMP accumulation measured after 15 mins by Glosensor-based FLIPR assay relative to dopamine; type: functional, cell-based; method in brief: as §2
D(1A) dopamine receptor [7] = target: T1, D(1A) dopamine receptor; assay: Agonist activity at recombinant C-terminal RLuc8-fused human D1 receptor expressed in HEK29T cells co-expressing N-terminal Venus-tagged beta-arrestin2 assessed as increase in beta-arrestin2 recruitment measured after 15 mins in presence of coelenterazine H by BRET assay; type: cell-based; conditions: read-out: EC50
D(1A) dopamine receptor [8] = target: T1, D(1A) dopamine receptor; assay: Agonist activity at recombinant C-terminal RLuc8-fused human D1 receptor expressed in HEK29T cells co-expressing N-terminal Venus-tagged beta-arrestin2 assessed as increase in beta-arrestin2 recruitment measured after 15 mins in presence of coelenterazine H by BRET assay relative to dopamine; type: cell-based
D(1A) dopamine receptor [9] = target: T1, D(1A) dopamine receptor; assay: Bias factor, transduction co-efficient for agonist activity at recombinant human D1 receptor expressed in HEK29T cells assessed as induction of stimulatory G-protein-mediated cAMP accumulation to agonist activity at recombinant C-terminal RLuc8-fused human D1 receptor expressed in HEK29T cells co-expressing N-terminal Venus-tagged beta-arrestin2 assessed as increase in beta-arrestin2 recruitment; type: functional, cell-based
Method in brief: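 Dopamine as full-agonist reference; transduction coefficients log(τ/KA) for Gs-cAMP (GloSensor) and β-arrestin2 (BRET) computed relative to dopamine and averaged across experiments; bias factor derived by Kenakin method from the difference between Gs and β-arrestin2 coefficients.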

[10] = Cmax in Swiss albino mouse plasma at 50 mg/kg, ip measured up to 4 hrs by LC-MC/MS analysis; type: ADME, organism-based; design: dose 50 mg/kg, route intraperitoneal
Method in brief: (§3)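 Male Swiss Albino mice (nine), 50 mg/kg i.p. in 5% NMP/5% Solutol HS-15/90% saline; plasma and brain taken from three mice per time point at 0.5, 1.5 and 4 h; brain homogenized 2:1 in ice-cold PBS pH 7.4; LC-MS/MS quantitation (LLOQ 1.01 ng/mL plasma, 3.03 ng/g brain); noncompartmental analysis.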

[11] = Cmax in Swiss albino mouse brain at 50 mg/kg, ip measured up to 4 hrs by LC-MC/MS analysis; type: ADME, organism-based; design: dose 50 mg/kg, route intraperitoneal; method in brief: as §3
[12] = Toxicity in Swiss albino mouse at 50 mg/kg, ip measured up to 4 hrs; type: organism-based; conditions: in vivo
[13] = Ratio of drug level in brain to plasma in Swiss albino mouse at 50 mg/kg, ip measured up to 4 hrs by LC-MC/MS analysis; type: ADME, organism-based; method in brief: as §3

T1 sequence (P21728 whole entry, the tested form may be a part): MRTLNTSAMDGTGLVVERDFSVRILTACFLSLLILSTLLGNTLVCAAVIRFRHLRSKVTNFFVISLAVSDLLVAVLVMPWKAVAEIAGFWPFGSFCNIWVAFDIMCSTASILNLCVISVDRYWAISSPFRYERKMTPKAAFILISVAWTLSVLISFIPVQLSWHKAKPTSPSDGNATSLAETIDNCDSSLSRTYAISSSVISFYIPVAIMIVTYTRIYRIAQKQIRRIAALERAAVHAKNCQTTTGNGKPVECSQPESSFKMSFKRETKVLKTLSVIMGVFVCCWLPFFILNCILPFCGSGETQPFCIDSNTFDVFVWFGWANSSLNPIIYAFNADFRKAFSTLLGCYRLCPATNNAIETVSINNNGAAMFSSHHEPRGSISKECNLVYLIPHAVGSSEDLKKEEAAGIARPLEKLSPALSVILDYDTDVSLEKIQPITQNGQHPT

Row | SMILES | Activity (D(1A) dopamine receptor [1]) | Emax (D(1A) dopamine receptor [2]) | EC50 (D(1A) dopamine receptor [5]) | Emax (D(1A) dopamine receptor [6]) | EC50 (D(1A) dopamine receptor [7]) | further results
1 | Cc1cc(Oc2nccc3occc23)cc(C)c1-c1cccc2nccn12 | inactive | inactive |  |  |  | Activity (D(1A) dopamine receptor [3]): inactive; Emax (D(1A) dopamine receptor [4]): inactive
2 | Cc1cc(Oc2nccc(O)c2C)ccc1-c1c(C)ncc2nccn12 | inactive | inactive | 160 nM | 34% |  | 
3 | COc1ccc(-c2ccc(Oc3nccc4occc34)cc2C)c(C)n1 |  |  | 77 nM | 80% | > 10000 nM | 
4 | FC(F)(F)c1cc(Oc2cc(N3CCCCC3)ccn2)ccc1-c1cccc2nccn12 |  |  |  |  | > 10000 nM | Activity (D(1A) dopamine receptor [3]): inactive; Emax (D(1A) dopamine receptor [4]): inactive
5 | Cc1cc(Oc2nccc3occc23)ccc1-c1c(C)nc2cnccn12 |  |  | 5.8 nM | 63% | 2600 nM | Emax (D(1A) dopamine receptor [8]): 89%; fold change (FC) (D(1A) dopamine receptor [9]): 4.1
6 | Cc1cc(-c2c(C)ncc3nccn23)ccc1Oc1nccc2occc12 | inactive | inactive | 610 nM | 62% |  | 
7 | Cc1cc(Oc2nccc3occc23)ccc1-c1cccc2nccn12 |  |  | 2.7 nM | 95% | 180 nM | Emax (D(1A) dopamine receptor [8]): 63%; fold change (FC) (D(1A) dopamine receptor [9]): 1.3
8 | Cc1ncc2nccn2c1-c1ccc(Oc2nccc3occc23)c(C)c1C | inactive | inactive | 55 nM | 54% |  | 
9 | Cc1ncc2nccn2c1-c1ccc(Oc2nccc3occc23)c(C(F)(F)F)c1 | inactive | inactive |  |  |  | Activity (D(1A) dopamine receptor [3]): inactive; Emax (D(1A) dopamine receptor [4]): inactive
10 | Cc1cc(Oc2nccc3occc23)ccc1-c1nc(N)cnc1C |  |  | 22 nM | 91% | > 10000 nM | 
11 | FC(F)(F)c1cc(Oc2ccccn2)ccc1-c1cccc2nccn12 | inactive | inactive | 270 nM | 65% |  | 
12 | Cc1cc(Oc2ncccc2Br)ccc1-c1c(C)ncc2nccn12 | inactive | inactive | > 10000 nM |  |  | 
13 | Cc1c(Oc2nccc3occc23)ccc(-c2cccc3nccn23)c1C | inactive | inactive | 110 nM | 30% |  | 
14 | Cc1cc(Oc2nccc3occc23)ccc1-c1cc(N)cnc1C |  |  | 13 nM | 67% | 1100 nM | Emax (D(1A) dopamine receptor [8]): 64%; fold change (FC) (D(1A) dopamine receptor [9]): 1.2
15 | Cc1cc(Nc2nccc3occc23)ccc1-c1c(C)ncc2nccn12 |  |  | 16 nM | 98% | > 10000 nM | 
16 | Cc1cc(Oc2nccc3occc23)ccc1-c1cncc(C(N)=O)c1 | inactive | inactive | 1300 nM | 59% |  | 
17 | Cc1ncc2nccn2c1-c1cc(F)c(Oc2nccc3occc23)c(F)c1 | inactive | inactive | 140 nM | 66% |  | 
18 | Cc1cc(N(c2nccc3occc23)C(C)C)ccc1-c1c(C)ncc2nccn12 | inactive | inactive | 100 nM | 67% |  | 
19 | Cc1cc(N(CC2CC2)c2nccc3occc23)ccc1-c1c(C)ncc2nccn12 | inactive | inactive | 320 nM | 78% |  | 
20 | Cc1cc(Oc2ccccn2)ccc1-c1c(C)ncc2nccn12 |  |  | 120 nM | 83% | > 10000 nM | 
21 | Cc1cc(Oc2nccn3cccc23)ccc1-c1c(C)ncc2nccn12 |  |  |  | 83% |  | Emax (D(1A) dopamine receptor [8]): 59%; fold change (FC) (D(1A) dopamine receptor [9]): 15
22 | Cc1cc(Oc2nccn3ccnc23)ccc1-c1c(C)ncc2nccn12 | inactive | inactive | 260 nM | 85% |  | 
23 | FC(F)(F)c1cc(Oc2nccc3occ(C4CC4)c23)ccc1-c1cccc2nccn12 | inactive | inactive | 770 nM | 83% |  | 

Row | SMILES | Activity (D(1A) dopamine receptor [1]) | Emax (D(1A) dopamine receptor [2]) | EC50 (D(1A) dopamine receptor [5]) | Emax (D(1A) dopamine receptor [6]) | EC50 (D(1A) dopamine receptor [7]) | further results
24 | Cc1cc(Oc2nccc3[nH]ncc23)ccc1-c1c(C)ncc2nccn12 |  |  | 1.8 nM | 104% | > 10000 nM | 
25 | Cc1cc(Oc2nccc3occc23)ccc1-c1ccc(C#N)cn1 | inactive | inactive | > 10000 nM |  |  | 
26 | Cc1cc(N(C)c2nccc3occc23)ccc1-c1c(C)ncc2nccn12 | inactive | inactive | 88 nM | 79% |  | 
27 | Cc1cc(Oc2cc(N3CCCCC3)ccn2)ccc1-c1c(C)ncc2nccn12 | inactive | inactive | 640 nM | 26% |  | 
28 | Cc1cc(-c2cccc3nccn23)ccc1Oc1nccc2occc12 | inactive | inactive | 530 nM | 29% |  | 
29 | Cc1cc(N(c2nccc3occc23)C2CCCC2)ccc1-c1c(C)ncc2nccn12 |  |  | 1100 nM | 68% | > 10000 nM | 
30 | CCN(c1ccc(-c2c(C)ncc3nccn23)c(C)c1)c1nccc2occc12 | inactive | inactive | 36 nM | 80% |  | 
31 | FC(F)(F)c1cc(Oc2nccn3ccnc23)ccc1-c1cccc2nccn12 | inactive | inactive | 180 nM | 54% |  | 
32 | Oc1cc2c(cc1O)[C@H]1c3ccccc3CN[C@@H]1CC2 (racemic) |  |  |  |  |  | fold change (FC) (D(1A) dopamine receptor [9]): 7.5
33 | Nc1cc(Oc2nccc3occc23)ccc1-c1cccc2nccn12 |  |  | 10 nM | 91% | 790 nM | Emax (D(1A) dopamine receptor [8]): 54%; fold change (FC) (D(1A) dopamine receptor [9]): 1.7; Cmax [10]: 100 µM; Cmax [11]: 100 µM; Activity [12]: Non-Toxic; BPR [13]: 1.2 to 1.6
34 | CCOc1ncnc(C)c1-c1ccc(Oc2nccc3occc23)cc1C |  |  | 12 nM | 67% | > 10000 nM | 
35 | FC(F)(F)c1cc(-c2cccc3nccn23)ccc1Oc1nccc2occc12 | inactive | inactive |  |  |  | Activity (D(1A) dopamine receptor [3]): inactive; Emax (D(1A) dopamine receptor [4]): inactive
36 | COC(=O)c1cccn2c(-c3ccc(Oc4nccc5occc45)cc3C)cnc12 | inactive | inactive | 1000 nM | 44% |  | 
37 | FC(F)(F)c1cc(Oc2nccn3cccc23)ccc1-c1cccc2nccn12 | inactive | inactive | 7.8 nM | 78% |  | 
38 | FC(F)(F)c1cc(Oc2nccc3ccccc23)ccc1-c1cccc2nccn12 | inactive | inactive | 67 nM | 61% |  | 
39 | Cc1cc(Oc2nccc3ccsc23)ccc1-c1c(C)ncc2nccn12 |  |  | 0.23 nM | 100% | 22 nM | Emax (D(1A) dopamine receptor [8]): 63%; fold change (FC) (D(1A) dopamine receptor [9]): 1.9
40 | Cc1cc(Oc2nccc3occc23)ccc1-c1c(C)cnnc1C | inactive | inactive | 1.2 nM | 61% |  | 
41 | Cc1cc(Oc2cccc3occc23)ccc1-c1c(C)ncc2nccn12 | inactive | inactive | 79 nM | 69% |  | 
42 | Cc1cc(Oc2nccc3occ(C4CC4)c23)ccc1-c1c(C)ncc2nccn12 | inactive | inactive | 62 nM | 67% |  | 
43 | Fc1cc(-c2cccc3nccn23)cc(F)c1Oc1nccc2occc12 |  |  | 190 nM | 57% | > 10000 nM | 
44 | Cc1cc(Oc2nccc3ccccc23)ccc1-c1c(C)ncc2nccn12 |  |  | 15 nM | 82% | > 10000 nM | 
45 | Cc1ncc2nccn2c1-c1ccc(Oc2nccc3occc23)cc1N |  |  | 1.3 nM | 104% | 210 nM | Emax (D(1A) dopamine receptor [8]): 81%; fold change (FC) (D(1A) dopamine receptor [9]): 2.7
